Results published in publication PMC7594318 (ACS Omega, 2020).
Read-outs that look alike come from different tables or passages of the source.

Experiments:
Format in all cases: cell-based
[1] = system: human normal lung fibroblast MRC-5 cells; assay: WST-8 cytotoxicity assay, normal MRC-5 cells; conditions: read-out: IC50 (μM) MRC-5
Procedure, shortened: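 Normal lung fibroblast MRC-5 cells in α-MEM without ribonucleosides/deoxyribonucleosides + 10% FBS. Seeded at 2000 cells/well, preincubated 24 h, then treated with various concentrations for 72 h (DMSO 0.1–0.2% v/v). WST-8 (CCK-8) reagent 2 h at 37 °C, A450. Growth is the ratio of sample to control absorbance. IC50 is the mean ± SD of triplicates. SN-38 positive control.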

[2] = system: human lung adenocarcinoma A549 cells; assay: WST-8 cytotoxicity assay, A549 cells; conditions: for IC50: read-out: IC50 (μM) A549; for SI (selectivity index): IC50 against normal MRC-5 cells divided by IC50 against A549 cells
Procedure, shortened: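 Human lung adenocarcinoma A549 cells, kept in DMEM + 10% FBS at 37 °C, 5% CO2, seeded at 2000 cells/well, preincubated 24 h, then exposed to various concentrations for 72 h (DMSO 0.1–0.2% v/v). WST-8 (CCK-8) reagent 2 h at 37 °C, A450. Growth is sample/control absorbance. IC50 is mean ± SD of triplicates. SN-38 positive control. SI = MRC-5 IC50 / A549 IC50.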

[3] = system: human promyelocytic leukemia HL-60 cells; assay: WST-8 cytotoxicity assay, HL-60 cells; conditions: read-out: IC50 (μM) HL-60
Procedure, shortened: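 HL-60 promyelocytic leukemia cells, grown in RPMI 1640 + 10% FBS at 37 °C, 5% CO2, plated at 5000 cells/well with various concentrations for 72 h (DMSO 0.1–0.2% v/v). CCK-8 (WST-8) reagent added for 2 h at 37 °C, absorbance read at 450 nm. Growth is taken as the sample/control absorbance ratio. IC50 is the mean ± SD of triplicate experiments. SN-38 positive control.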

[4] = Table 3, WST-8, 72 h, mean ± SD of triplicate experiments
[5] = Table 4, WST-8, 72 h, mean ± SD of triplicate experiments

Structure (SMILES): Cn1c2cccc(=O)c-2nc2ccccc21 [1a, pyocyanin]
- IC50 ([1]; Homo sapiens, MRC5, 72 h): 21.8 ± 2.55 µM
- IC50 ([2]; Homo sapiens, A549, 72 h): 5.52 ± 0.28 µM
- SI (selectivity index) ([2]; Table 3): 3.95
- IC50 ([3]; Homo sapiens, HL-60, 72 h): 5.82 ± 0.133 µM

Structure (SMILES): Cn1c2ccc(Br)c(=O)c-2nc2ccccc21 [1b, 2-Bromo-5-methylphenazin-1(5H)-one]
- IC50 ([1]; Homo sapiens, MRC5, 72 h): 3.36 ± 0.204 µM
- IC50 ([2]; Homo sapiens, A549, 72 h): 2.59 ± 0.056 µM
- SI (selectivity index) ([2]; Table 3): 1.30
- IC50 ([3]; Homo sapiens, HL-60, 72 h): 3.07 ± 0.08 µM

Structure (SMILES): CC(C)=CCn1c2ccc(Cl)c(=O)c-2nc2ccccc21 [3c, 2-Chloro-5-(3-methylbut-2-en-1-yl)phenazin-1(5H)-one]
- IC50 ([1]; Homo sapiens, MRC5, 72 h): 0.66 ± 0.041 µM
- IC50 ([2]; Homo sapiens, A549, 72 h): 0.66 ± 0.016 µM
- SI (selectivity index) ([2]; Table 4): 1.00
- IC50 ([3]; Homo sapiens, HL-60, 72 h): 2.2 ± 0.07 µM

Structure (SMILES): CCc1c2c(nc3ccc(O)cc13)-c1cc3c(c(=O)n1C2)COC(=O)[C@]3(O)CC [SN-38, reference compound]
- IC50 [1, 4]: < 0.1 µM
- IC50 [1, 5]: 0.092 ± 0.001 µM
- IC50 [2, 4]: 0.038 ± 0.003 µM
- IC50 [2, 5]: 0.052 ± 0.003 µM
- IC50 [3, 4]: < 0.05 µM
- IC50 [3, 5]: 0.056 ± 0.002 µM
